Experimental data reported in article PMC4783179 (The Journal of comparative neurology, 2015).
Like-named read-outs stand apart in the source and are kept apart here. Marks after values point to notes of the source that are not given here.

Columns and labels:
[1] = target: adrenergic α1A (Homo sapiens, UniProt P35348); assay: NIMH PDSP binding affinity, human cloned receptor
[2] = target: adrenergic α1D (Homo sapiens, UniProt P25100); assay: NIMH PDSP binding affinity, human cloned receptor
[3] = target: T1, 5-HT1A receptors (Mus musculus, UniProt Q64264); assay: In vitro autoradiography of 18F-Mefway, mouse brain slices; format: binding
T1 sequence (Q64264 1-421): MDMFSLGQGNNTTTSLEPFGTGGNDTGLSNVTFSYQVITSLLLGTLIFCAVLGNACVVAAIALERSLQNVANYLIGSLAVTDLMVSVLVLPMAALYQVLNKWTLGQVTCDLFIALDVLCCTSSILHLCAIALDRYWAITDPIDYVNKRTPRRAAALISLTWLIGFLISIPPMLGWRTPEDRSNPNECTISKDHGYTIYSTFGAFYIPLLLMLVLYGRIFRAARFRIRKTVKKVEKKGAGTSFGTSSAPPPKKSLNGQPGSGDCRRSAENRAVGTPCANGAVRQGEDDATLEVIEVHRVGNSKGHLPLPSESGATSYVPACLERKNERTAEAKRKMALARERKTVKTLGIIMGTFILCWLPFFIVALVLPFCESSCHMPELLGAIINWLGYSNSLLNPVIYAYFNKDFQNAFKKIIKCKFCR
Method in brief: (§1)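 Horizontal 10 µm slices covering hippocampus, frontal cortex, dorsal raphe and cerebellum. Sources: frozen brains of male BALB/c mice (25 g) or male Sprague-Dawley rats (250–300 g). Preincubated in 50 mM Tris-HCl pH 7.4 for 10 min at room temperature, then 37–185 kBq/mL tracer at 37 °C for 1 h. […] Washed, then phosphor screen for 24 h. Regional DLU/mm² expressed as ratios to cerebellum as reference.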

[4] = target: T1, 5-HT1A receptors; conditions: cited from earlier work; for Brain Uptake: initial, 1–2 min post-injection
[5] = target: T2, 5-HT1A receptors (Rattus norvegicus, UniProt P19327); assay: In vitro autoradiography of 18F-Mefway, rat brain slices; format: binding
T2 sequence (P19327 1-422): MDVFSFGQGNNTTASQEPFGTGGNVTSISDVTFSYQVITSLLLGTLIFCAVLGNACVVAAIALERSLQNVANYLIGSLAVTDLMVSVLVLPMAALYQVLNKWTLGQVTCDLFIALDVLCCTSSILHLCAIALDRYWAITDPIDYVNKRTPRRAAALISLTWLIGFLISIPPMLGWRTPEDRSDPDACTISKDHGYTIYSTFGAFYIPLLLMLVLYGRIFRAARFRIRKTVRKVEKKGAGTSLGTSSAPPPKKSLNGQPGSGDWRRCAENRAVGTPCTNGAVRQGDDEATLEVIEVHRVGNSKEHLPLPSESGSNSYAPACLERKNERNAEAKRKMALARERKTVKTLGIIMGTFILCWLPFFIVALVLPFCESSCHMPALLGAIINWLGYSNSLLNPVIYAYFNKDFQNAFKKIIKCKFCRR
Method in brief: as §1

[6] = target: serotonin 5-HT1A receptors; conditions: rat brain homogenates labeled with 3H-WAY 100635; ref Saigal et al., 2013; cited from earlier work
[7] = target: D5 (Homo sapiens, UniProt P21918); assay: NIMH PDSP binding affinity, human cloned receptor; conditions: D1-like receptors
Sequence of D5 (P21918 whole entry): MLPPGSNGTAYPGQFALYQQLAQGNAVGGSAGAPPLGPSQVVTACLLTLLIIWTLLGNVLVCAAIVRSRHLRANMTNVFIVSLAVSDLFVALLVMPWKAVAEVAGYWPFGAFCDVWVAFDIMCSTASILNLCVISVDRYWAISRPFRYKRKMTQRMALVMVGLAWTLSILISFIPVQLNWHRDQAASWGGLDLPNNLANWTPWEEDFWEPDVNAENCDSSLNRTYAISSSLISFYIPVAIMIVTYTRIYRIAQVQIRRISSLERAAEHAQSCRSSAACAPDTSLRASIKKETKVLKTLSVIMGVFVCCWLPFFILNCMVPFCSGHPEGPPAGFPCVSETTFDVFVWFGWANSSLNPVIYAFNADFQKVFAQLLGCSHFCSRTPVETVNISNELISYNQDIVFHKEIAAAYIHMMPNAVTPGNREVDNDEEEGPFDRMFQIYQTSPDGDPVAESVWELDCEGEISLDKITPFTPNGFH

[8] = target: multidrug resistance 1 protein (MDR1; P-glycoprotein) (Homo sapiens, UniProt P08183); assay: Multidrug resistance; format: biochemical; conditions: read-out: IC50 as potential substrate of MDR1 (P-glycoprotein)
[9] = target: T3, 5-HT1A receptors (Canis lupus familiaris, UniProt Q6XXX9); assay: In vitro autoradiography of 18F-Mefway, beagle dog brain slices; format: binding
T3 sequence (Q6XXX9 1-423): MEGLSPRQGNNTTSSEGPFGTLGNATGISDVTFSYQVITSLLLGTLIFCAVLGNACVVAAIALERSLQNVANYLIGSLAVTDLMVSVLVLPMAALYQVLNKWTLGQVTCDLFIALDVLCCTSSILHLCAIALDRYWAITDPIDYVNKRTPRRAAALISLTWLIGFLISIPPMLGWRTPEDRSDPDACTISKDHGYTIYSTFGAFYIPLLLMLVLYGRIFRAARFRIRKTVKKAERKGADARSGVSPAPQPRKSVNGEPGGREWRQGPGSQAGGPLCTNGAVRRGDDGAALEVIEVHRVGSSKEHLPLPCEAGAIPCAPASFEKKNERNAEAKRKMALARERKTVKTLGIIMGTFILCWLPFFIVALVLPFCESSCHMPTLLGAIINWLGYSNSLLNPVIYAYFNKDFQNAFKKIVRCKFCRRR
Method in brief: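 Dog tissue: unfixed beagle brain (4.5–15.4 yr), stored at −80 °C, cut as 10 µm hemi-coronal slices with hippocampus and cortex. Human tissue: postmortem hippocampus (PMI 3.8–5.8 h), cut at 7 µm. Slices preincubated in 50 mM Tris-HCl pH 7.4 for 10 min at room temperature, then incubated with 37–185 kBq/mL tracer at 37 °C for 1 h. […] Two 1-min ice-cold buffer washes, then 24 h phosphor-screen exposure. Binding read as DLU/mm².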

[10] = target: D2 subtype (Homo sapiens, UniProt P14416); assay: NIMH PDSP binding affinity, human cloned receptor; conditions: read-out: Affinity, D2 subtype
Sequence of D2 subtype (P14416 whole entry): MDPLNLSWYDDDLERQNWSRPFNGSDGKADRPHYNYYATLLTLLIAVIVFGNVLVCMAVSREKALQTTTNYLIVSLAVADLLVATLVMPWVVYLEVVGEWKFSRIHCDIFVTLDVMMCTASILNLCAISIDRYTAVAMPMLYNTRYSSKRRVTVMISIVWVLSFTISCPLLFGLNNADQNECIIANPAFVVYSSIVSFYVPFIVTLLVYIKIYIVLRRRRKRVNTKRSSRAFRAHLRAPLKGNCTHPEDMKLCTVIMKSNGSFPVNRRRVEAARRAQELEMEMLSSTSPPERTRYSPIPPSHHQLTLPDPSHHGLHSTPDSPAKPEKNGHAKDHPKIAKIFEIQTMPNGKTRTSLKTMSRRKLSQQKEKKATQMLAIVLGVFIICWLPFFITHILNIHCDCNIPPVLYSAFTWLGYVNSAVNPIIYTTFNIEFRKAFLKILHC

[11] = system: Sprague-Dawley rats; assay: Expanded acute toxicity study; format: in vivo, rat; conditions: for Maximum tolerated dose (MTD) / No observed adverse effect level (NOAEL): intravenous, Days 1, 3 and 6, male and female rats
Method in brief: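 Sprague-Dawley rats, 40 males and 40 females, 8–9 weeks old (males 243–283 g, females 175–202 g), plus a vehicle control group. Dosed i.v. at 4, 20 or 40 μg/kg/day (27.8, 139, 278 μg/m²/day). Monitored clinical signs (motor and behavioural), body weight, food intake, ophthalmology, haematology, serum chemistry and urinalysis. Histopathology on Days 7 and 20 after euthanasia.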

[12] = [5-HT1A affinity/other receptor affinity]×100, 5-HT1A 0.6 or 2.2 nM for WAY-100635, 0.9 nM for Mefway
[13] = dog brain cortex, relative to layers I and II

Sequence of adrenergic α1A (P35348 whole entry): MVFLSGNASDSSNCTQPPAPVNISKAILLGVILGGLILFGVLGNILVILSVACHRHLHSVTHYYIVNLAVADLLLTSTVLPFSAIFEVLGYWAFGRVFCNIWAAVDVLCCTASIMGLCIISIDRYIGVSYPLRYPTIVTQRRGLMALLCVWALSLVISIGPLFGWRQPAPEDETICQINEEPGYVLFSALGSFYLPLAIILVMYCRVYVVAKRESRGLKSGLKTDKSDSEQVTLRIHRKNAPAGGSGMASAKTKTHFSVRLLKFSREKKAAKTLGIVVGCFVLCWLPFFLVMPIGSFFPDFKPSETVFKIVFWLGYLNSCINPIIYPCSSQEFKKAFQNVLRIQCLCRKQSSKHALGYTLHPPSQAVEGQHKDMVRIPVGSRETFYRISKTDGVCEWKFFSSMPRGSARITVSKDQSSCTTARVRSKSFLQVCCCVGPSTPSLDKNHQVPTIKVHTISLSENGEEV
Sequence of adrenergic α1D (P25100 whole entry): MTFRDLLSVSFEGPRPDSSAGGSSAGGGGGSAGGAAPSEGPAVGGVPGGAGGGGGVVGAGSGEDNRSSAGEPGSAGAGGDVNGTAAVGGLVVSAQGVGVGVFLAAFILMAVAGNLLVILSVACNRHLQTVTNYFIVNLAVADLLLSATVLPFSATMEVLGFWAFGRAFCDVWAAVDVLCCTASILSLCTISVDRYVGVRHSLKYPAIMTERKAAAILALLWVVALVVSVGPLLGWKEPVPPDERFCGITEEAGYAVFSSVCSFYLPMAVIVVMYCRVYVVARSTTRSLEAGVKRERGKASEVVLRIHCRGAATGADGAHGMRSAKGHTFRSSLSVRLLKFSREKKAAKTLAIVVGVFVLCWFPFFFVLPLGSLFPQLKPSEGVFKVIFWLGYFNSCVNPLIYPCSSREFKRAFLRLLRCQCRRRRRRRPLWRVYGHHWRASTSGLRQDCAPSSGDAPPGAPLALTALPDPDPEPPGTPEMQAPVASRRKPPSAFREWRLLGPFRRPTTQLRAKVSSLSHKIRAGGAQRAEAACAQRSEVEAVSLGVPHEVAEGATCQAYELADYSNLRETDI

SMILES: COc1ccccc1N1CCN(CCN(C(=O)C2CCC(CF)CC2)c2ccccn2)CC1 (stereo not drawn) [Mefway]
- % human 5HT1A Selectivity, α1A [1, 12]: 1.29%
- Ki ([1]; read-out: Binding affinity, Ki, α1A, human cloned receptor, PDSP): 70 nM
- % human 5HT1A Selectivity, α1D [2, 12]: 1.58%
- Ki ([2]; read-out: Binding affinity, Ki, α1D, human cloned receptor, PDSP): 57 nM
- Binding displaced in hippocampus and cortex ([3]; in the presence of 10 μM of WAY-100635, mouse (all the species)): > 95%
- Ratio in cortical regions, autoradiography ([3]; mice): > 10
- Ratio of hippocampus to cerebellum, autoradiography ([3]; mice, brain slices incubated for one hr): 25
- Ratio of raphe to cerebellum, autoradiography ([3]; mice, horizontal sections): 22
- HP/CB PET ratio ([4]; 90 mins post-injection, may be underestimated, ref Saigal et al., 2013): 3 ^g
- Brain Uptake ([4]; ref Saigal et al., 2013, listed as 18F-Mefway): 5 %ID/cc
- Brain Uptake ([4]; ref Saigal et al., 2013): 5 ^g %ID/cc
- Binding displaced in hippocampus and cortex ([5]; in the presence of 10 μM of WAY-100635, rat (all the species)): > 95%
- Ratio in cortical regions, autoradiography ([5]; rats): > 10
- Ratio of hippocampus to cerebellum, autoradiography ([5]; rats, brain slices incubated for one hr): 30
- Ratio of raphe to cerebellum, autoradiography ([5]; rats, horizontal sections): 23
- Binding affinity, Ki, 5-HT1A, rat brain homogenates [6]: subnanomolar affinity
- Affinity, D5 subtype [7]: very poor affinities
- IC50 [8]: > 30000 nM
- Level of binding in cortical layers I and II ([9]; dog brain cortex, relative to highest layer): 100%
- Level of binding in cortical layers III and IV [9, 13]: 31%
- Level of binding in cortical layers V and VI [9, 13]: 36%
- Ratio of hippocampus to white matter, autoradiography ([9]; dog brain, same brain slice): > 50
- Binding displaced in hippocampus and cortex ([9]; in the presence of 10 μM of WAY-100635, dog (all the species)): > 95%
- Ki [10]: 188 nM
- Morbidity or mortality ([11]; 4, 20 and 40 μg/kg/day i.v.): no morbidity or mortality
- Tolerability ([11]; 4, 20 and 40 μg/kg/day i.v. on Days 1, 3 and 6): well tolerated
- Maximum tolerated dose (MTD) [11]: > 278 μg/m^2/day
- No observed adverse effect level (NOAEL) [11]: > 278 μg/m^2/day
- Maximum tolerated dose (MTD) ([11]; maximum dose level tested): exceed 40 μg/kg/day
- No observed adverse effect level (NOAEL) ([11]; maximum dose level tested): exceed 40 μg/kg/day
